Measured values published in ChEMBL document CHEMBL1138715, “Isoxazole-3-hydroxamic acid derivatives as peptide deformylase inhibitors and potential antibacterial agents” (Bioorg Med Chem Lett, 2004).
Converted amounts (≈) assume the structure as drawn.

Legend:
Assay type in all cases: functional
Escherichia coli [1] = test: In vitro antibacterial activity against Escherichia coli mutant strain EC-AH547
Procedure, shortened: (§1)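 MICs in µg/mL, determined by dilution susceptibility testing in liquid culture under NCCLS standard conditions for aerobically growing bacteria. Strains: EC-AH547, a tolC E. coli mutant with reduced efflux-pump activity; SA-101, a multiresistant S. aureus; SA-ATCC-25923, wild-type S. aureus.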

Escherichia coli [2] = test: In vitro antibacterial activity against Escherichia coli wild type EC-ATCC-25922
Procedure, shortened: (§2)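 MIC, the lowest inhibiting concentration in µg/mL, determined in liquid culture by NCCLS standard dilution susceptibility conditions for aerobically growing bacteria. EC-ATCC-25922 is wild-type E. coli; EC-DC2 is a hyperpermeable E. coli strain.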

Escherichia coli [3] = test: In vitro antibacterial activity against Escherichia coli hyperpermeable strain EC-DC2; procedure, shortened: as §2
Staphylococcus aureus [4] = test: In vitro antibacterial activity against Staphylococcus aureus wild type SA-ATCC-25923; procedure, shortened: as §1
Staphylococcus aureus [5] = test: In vitro inhibitory activity against Staphylococcus aureus
Procedure, shortened: (§3)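 Enzyme inhibition of peptide deformylase (PDF) from E. coli or S. aureus, in vitro. IC50 reported in µM as the mean of three experiments.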

Escherichia coli [6] = test: In vitro inhibitory activity against Escherichia coli; procedure, shortened: as §3
Staphylococcus aureus [7] = test: In vitro antibacterial activity against Staphylococcus aureus multi-resistant strain SA-101; procedure, shortened: as §1

IC50 (Staphylococcus aureus [5]) [nM] | SMILES | also measured
2000 | O=C(NO)c1cc(CSc2cccc(Br)c2)on1 | –
37700 | Cc1cc(C)c(SCc2cc(C(=O)NO)no2)c(C)c1 | –
900 | Cc1ccc([S+]([O-])Cc2cc(C(=O)NO)no2)cc1 (stereo not given) | –
24000 | COc1ccc(SCc2cc(C(=O)NO)no2)cc1 | –
800 | O=C(NO)c1cc(CS(=O)(=O)c2ccc(Cl)cc2)on1 | –
42000 | CC(=O)Nc1ccc(SCc2cc(C(=O)NO)no2)cc1 | –
6500 | COc1cccc(S(=O)(=O)Cc2cc(C(=O)NO)no2)c1 | –
8700 | O=C(NO)c1cc(CSc2ccc(C(F)(F)F)cc2)on1 | –
7600 | CC(C)c1ccccc1SCc1cc(C(=O)NO)no1 | –
4900 | O=C(NO)c1cc(CSc2ccccc2Br)on1 | –
1500 | O=C(NO)c1cc(CSc2ccc(F)cc2)on1 | –
3400 | CC(C)c1ccccc1S(=O)(=O)Cc1cc(C(=O)NO)no1 | –
9300 | O=C(NO)c1cc(CSc2ccccc2C(F)(F)F)on1 | –
2200 | O=C(NO)c1cc(CSCc2cccc(C(F)(F)F)c2)on1 | –
4000 | Cc1ccc(SCc2cc(C(=O)NO)no2)cc1 | –
3800 | O=C(NO)c1cc(CSc2ccccc2Cl)on1 | –
1700 | O=C(NO)c1cc(CS(=O)(=O)c2cccc(Cl)c2)on1 | –

SMILES | IC50 (Staphylococcus aureus [5]) [nM] | also measured
O=C(NO)c1cc(CSc2ccc(Cl)cc2)on1 | 1300 | MIC (Escherichia coli [1]): 64 µg/mL (≈ 225 µM); MIC (Escherichia coli [2]): 128 µg/mL (≈ 450 µM); MIC (Escherichia coli [3]): 32 µg/mL (≈ 112 µM); MIC (Staphylococcus aureus [4]): > 128 µg/mL
Cc1ccc(S(=O)(=O)Cc2cc(C(=O)NO)no2)cc1 | 1400 | IC50 (Escherichia coli [6]): 11.5 µM
O=C(NO)c1cc(CSc2cccc(Cl)c2)on1 | 2300 | MIC (Escherichia coli [1]): 64 µg/mL (≈ 225 µM); MIC (Escherichia coli [2]): > 128 µg/mL; MIC (Escherichia coli [3]): 32 µg/mL (≈ 112 µM); MIC (Staphylococcus aureus [4]): > 128 µg/mL
O=C(NO)c1cc(CSc2ccc(Cl)c(Cl)c2)on1 | 2000 | MIC (Escherichia coli [1]): 16 µg/mL (≈ 50.1 µM); MIC (Escherichia coli [2]): > 128 µg/mL; MIC (Escherichia coli [3]): 32 µg/mL (≈ 100 µM); MIC (Staphylococcus aureus [4]): 128 µg/mL (≈ 401 µM); MIC (Staphylococcus aureus [7]): 128 µg/mL (≈ 401 µM)
COc1cccc(SCc2cc(C(=O)NO)no2)c1 | 2200 | MIC (Escherichia coli [1]): 128 µg/mL (≈ 457 µM); MIC (Escherichia coli [2]): > 128 µg/mL; MIC (Escherichia coli [3]): 128 µg/mL (≈ 457 µM); MIC (Staphylococcus aureus [4]): > 128 µg/mL
